≈ marks a conversion by molar mass, not a printed value. Calls of active or inactive are those of the source. No cut-off for these calls is given here.
Tests used:
Staphylococcus aureus [1] = experiment: Antibacterial activity against methicillin-resistant Staphylococcus aureus ATCC 43300 after 16 hrs by broth microdilution assay; format: functional; settings: for MIC: ATCC 43300, 16 h
Acinetobacter baumannii [2] = experiment: Antibacterial activity against Acinetobacter baumannii isolate 3941 after 16 hrs by broth microdilution assay; format: organism-based
Staphylococcus aureus [3] = experiment: Antibiofilm activity against methicillin-resistant Staphylococcus aureus ATCC 43300 assessed as dispersion of preformed biofilm after 24 hrs by crystal violet staining based method
Acinetobacter baumannii [4] = experiment: Antibacterial activity against Acinetobacter baumannii ATCC 17978 after 16 hrs by broth microdilution assay; format: organism-based
Acinetobacter baumannii [5] = experiment: Potentiation of colistin-induced antimicrobial activity against Acinetobacter baumannii ATCC 19606 assessed as fold reduction in colistin MIC after 16 hrs by broth microdilution assay; format: functional, ATCC 19606 = CIP 70.34 = JCM 6841
Procedure, shortened: (§1)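 Analogue at a fixed 60 μM unless otherwise noted, combined with colistin against the Gram-negative strain. Potentiation is read as the fold reduction in colistin MIC relative to colistin alone. A. baumannii 3941/4106 and K. pneumoniae C3/B9 are primary clinical isolates with genomically encoded colistin resistance.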

Acinetobacter baumannii [6] = experiment: Antibacterial activity against Acinetobacter baumannii ATCC 19606 after 16 hrs by broth microdilution assay; format: organism-based, ATCC 19606 = CIP 70.34 = JCM 6841; settings: for MIC: […]
Staphylococcus aureus [7] = experiment: Antibiofilm activity against methicillin-resistant Staphylococcus aureus ATCC 43300 assessed induction of dispersion of preformed biofilm after 24 hrs by crystal violet staining based method; format: functional, organism-based; settings: ATCC 43300, 24 h
Acinetobacter baumannii [8] = experiment: Antibacterial activity against Acinetobacter baumannii isolate 5075 after 16 hrs by broth microdilution assay; format: organism-based
Staphylococcus aureus [9] = experiment: Inhibition of biofilm formation in methicillin-resistant Staphylococcus aureus ATCC 43300 after 24 hrs by crystal violet staining based method; format: functional, organism-based; settings: ATCC 43300, 24 h
Procedure, shortened: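 Read-out is the IC50, taken as the compound concentration that inhibits 50% of MRSA 43300 biofilm formation.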

Acinetobacter baumannii [10] = experiment: Antibacterial activity against Acinetobacter baumannii isolate 4106 after 16 hrs by broth microdilution assay; format: organism-based
Klebsiella pneumoniae [11] = experiment: Antibacterial activity against Klebsiella pneumoniae isolate B9 after 16 hrs by broth microdilution assay; settings: in vivo
Klebsiella pneumoniae [12] = experiment: Antibacterial activity against Klebsiella pneumoniae ATCC 2146 expressing NDM1 gene after 16 hrs by broth microdilution assay; format: organism-based; settings: for MIC: […]
Klebsiella pneumoniae [13] = experiment: Antibacterial activity against Klebsiella pneumoniae isolate C3 after 16 hrs by broth microdilution assay; settings: for MIC: […]
Acinetobacter baumannii [14] = experiment: Potentiation of colistin-induced antimicrobial activity against Acinetobacter baumannii ATCC 17978 assessed as fold reduction in colistin MIC after 16 hrs by broth microdilution assay; format: functional; procedure, shortened: as §1
Acinetobacter baumannii [15] = experiment: Potentiation of colistin-induced antimicrobial activity against Acinetobacter baumannii isolate 4106 assessed as fold reduction in colistin MIC after 16 hrs by broth microdilution assay; format: functional; procedure, shortened: as §1
Acinetobacter baumannii [16] = experiment: Potentiation of colistin-induced antimicrobial activity against Acinetobacter baumannii ATCC 17978 expressing mcr1 gene assessed as fold reduction in colistin MIC after 16 hrs by broth microdilution assay; format: functional; procedure, shortened: as §1
Acinetobacter baumannii [17] = experiment: Potentiation of colistin-induced antimicrobial activity against Acinetobacter baumannii isolate 5075 assessed as fold reduction in colistin MIC after 16 hrs by broth microdilution assay; format: functional; procedure, shortened: as §1
Klebsiella pneumoniae [18] = experiment: Potentiation of colistin-induced antimicrobial activity against Klebsiella pneumoniae isolate B9 assessed as fold reduction in colistin MIC after 16 hrs by broth microdilution assay; format: functional; procedure, shortened: as §1
Escherichia coli [19] = experiment: Potentiation of colistin-induced antimicrobial activity against Escherichia coli ATCC 25922 assessed as fold reduction in colistin MIC after 16 hrs by broth microdilution assay; format: functional; procedure, shortened: as §1
Escherichia coli [20] = experiment: Potentiation of colistin-induced antimicrobial activity against Escherichia coli ATCC 25922 expressing mcr1 gene assessed as fold reduction in colistin MIC after 16 hrs by broth microdilution assay; format: functional; procedure, shortened: as §1
Klebsiella pneumoniae [21] = experiment: Potentiation of colistin-induced antimicrobial activity against Klebsiella pneumoniae ATCC 2146 expressing NDM1 gene assessed as fold reduction in colistin MIC after 16 hrs by broth microdilution assay; format: functional; procedure, shortened: as §1
Escherichia coli [22] = experiment: Antibacterial activity against Escherichia coli ATCC 25922 after 16 hrs by broth microdilution assay; format: organism-based
Acinetobacter baumannii [23] = experiment: Antibacterial activity against Acinetobacter baumannii ATCC 17978 expressing mcr1 gene after 16 hrs by broth microdilution assay; format: organism-based; settings: in vitro
Escherichia coli [24] = experiment: Antibacterial activity against Escherichia coli ATCC 25922 expressing mcr1 gene after 16 hrs by broth microdilution assay; format: organism-based; settings: in vitro
Klebsiella pneumoniae [25] = experiment: Potentiation of colistin-induced antimicrobial activity against Klebsiella pneumoniae isolate B9 after 16 hrs in presence of 0.01% triton X-100 by broth microdilution assay; format: functional, organism-based
Acinetobacter baumannii [26] = experiment: Potentiation of colistin-induced antimicrobial activity against Acinetobacter baumannii isolate 4106 after 16 hrs in presence of 0.01% triton X-100 by broth microdilution assay; format: functional, organism-based
Klebsiella pneumoniae [27] = experiment: Potentiation of colistin-induced antimicrobial activity against Klebsiella pneumoniae isolate B9 after 16 hrs by broth microdilution assay; format: functional, organism-based; procedure, shortened: as §1
Staphylococcus aureus [28] = experiment: Potentiation of vancomycin-induced antibacterial activity against methicillin-resistant Staphylococcus aureus ATCC 43300 assessed as dispersion of preformed biofilm after 24 hrs by crystal violet staining based method; format: functional, organism-based; settings: ATCC 43300, 24 h

Compound	MIC (Staphylococcus aureus [1])	IC50 (Staphylococcus aureus [9])	MIC (Acinetobacter baumannii [2])	MIC (Acinetobacter baumannii [4])	MIC (Acinetobacter baumannii [6])	MIC (Escherichia coli [22])	MIC (Acinetobacter baumannii [8])	MIC (Acinetobacter baumannii [23])	MIC (Acinetobacter baumannii [10])	MIC (Klebsiella pneumoniae [11])	MIC (Klebsiella pneumoniae [12])	MIC (Escherichia coli [24])	MIC (Klebsiella pneumoniae [13])	also measured
CCCn1cc(-c2ccnc(N)n2)c2ccc(Br)cc21.Cl	200 µM	34.3 µM												Activity (Acinetobacter baumannii [2]): Toxic; EC50 (Staphylococcus aureus [3]): Not Active; Activity (Acinetobacter baumannii [4]): Toxic; fold change (FC) (Acinetobacter baumannii [5]): 16; Activity (Acinetobacter baumannii [6]): Toxic; EC50 (Staphylococcus aureus [7]): > 160 µM; Activity (Acinetobacter baumannii [8]): Toxic; Activity (Acinetobacter baumannii [10]): Toxic; Activity (Klebsiella pneumoniae [11]): Toxic; Activity (Klebsiella pneumoniae [12]; in vitro): Toxic; Activity (Klebsiella pneumoniae [13]): Toxic
Cl.Nc1nccc(-c2c[nH]c3cc(Br)ccc23)n1	> 200 µM	87.4 µM												fold change (FC) (Acinetobacter baumannii [14]): 2; fold change (FC) (Acinetobacter baumannii [15]): 64; fold change (FC) (Acinetobacter baumannii [16]): 32; fold change (FC) (Acinetobacter baumannii [17]): 4; fold change (FC) (Klebsiella pneumoniae [18]): 64; fold change (FC) (Escherichia coli [19]): 0; fold change (FC) (Escherichia coli [20]): 2; fold change (FC) (Klebsiella pneumoniae [21]): 2
CC(C)Cn1cc(-c2ccnc(N)n2)c2cc(Br)ccc21.Cl		> 100 µM	> 200 µM	> 200 µM	> 200 µM	> 200 µM	> 200 µM	> 200 µM	> 200 µM	> 200 µM	> 200 µM	> 200 µM	> 200 µM	fold change (FC) (Acinetobacter baumannii [14]): 16; fold change (FC) (Acinetobacter baumannii [5]): 16; fold change (FC) (Escherichia coli [19]): 16
Cc1ccc2[nH]cc(-c3ccnc(N)n3)c2c1.Cl		> 100 µM	> 200 µM	> 200 µM	> 200 µM	> 200 µM	> 200 µM	> 200 µM	> 200 µM	> 200 µM	> 200 µM	> 200 µM	> 200 µM	Activity (Staphylococcus aureus [1]): inactive; Activity (Klebsiella pneumoniae [25]): inactive; Activity (Acinetobacter baumannii [26]): inactive
CCn1cc(-c2ccnc(N)n2)c2cc(Br)ccc21.Cl	200 µM	66.2 µM	> 200 µM	> 200 µM	> 200 µM	> 200 µM	> 200 µM	> 200 µM	> 200 µM	> 200 µM	> 200 µM	> 200 µM	> 200 µM	
Cl.Nc1nccc(-c2c[nH]c3cc(I)ccc23)n1	> 200 µM	42.5 µM	> 200 µM	> 200 µM	> 200 µM	> 200 µM	> 200 µM	> 200 µM	> 200 µM	> 200 µM	> 200 µM	> 200 µM	> 200 µM	
CN(C)c1nccc(-c2c[nH]c3ccc(Br)cc23)n1.Cl	100 µM	23.4 µM	> 200 µM	> 200 µM	> 200 µM	> 200 µM	> 200 µM	> 200 µM	> 200 µM	> 200 µM	> 200 µM	> 200 µM	> 200 µM	EC50 (Staphylococcus aureus [3]): Not Active; EC50 (Staphylococcus aureus [7]): > 160 µM
CCCn1cc(-c2ccnc(N)n2)c2cc(Br)ccc21.Cl	100 µM	69.3 µM	> 200 µM	> 200 µM	> 200 µM	> 200 µM	> 200 µM	> 200 µM	> 200 µM	> 200 µM	> 200 µM	> 200 µM	> 200 µM	fold change (FC) (Acinetobacter baumannii [14]): 16; fold change (FC) (Acinetobacter baumannii [15]): 64; fold change (FC) (Acinetobacter baumannii [16]): 4; fold change (FC) (Acinetobacter baumannii [17]): 128; fold change (FC) (Klebsiella pneumoniae [18]): 512; Activity (Klebsiella pneumoniae [27]): Active; fold change (FC) (Escherichia coli [19]): 16; fold change (FC) (Escherichia coli [20]): 4; fold change (FC) (Klebsiella pneumoniae [21]): 16
Nc1nccc(-c2c[nH]c3ccccc23)n1		> 100 µM												Activity (Staphylococcus aureus [1]): inactive; Activity (Klebsiella pneumoniae [25]): inactive; Activity (Acinetobacter baumannii [26]): inactive
Cl.Nc1nccc(-c2c[nH]c3ccc(I)cc23)n1	200 µM	49.3 µM	> 200 µM	> 200 µM	> 200 µM	> 200 µM	> 200 µM	> 200 µM	> 200 µM	> 200 µM	> 200 µM	> 200 µM	> 200 µM	
Nc1nccc(-c2c[nH]c3ccc(Br)cc23)n1	200 µM (≈ 57.8 µg/mL)	17.9 µM												EC50 (Staphylococcus aureus [7]): 138 µM; EC50 (Staphylococcus aureus [28]): 92.1 µM
CCn1cc(-c2ccnc(N)n2)c2ccc(Br)cc21.Cl	200 µM	64 µM	> 200 µM	> 200 µM	> 200 µM	> 200 µM	> 200 µM	> 200 µM	> 200 µM	> 200 µM	> 200 µM	> 200 µM	> 200 µM	
